Structures are written as SMILES.

Chain of Voltage-gated inwardly rectifying potassium channel KCNH2 (Q12809 whole entry): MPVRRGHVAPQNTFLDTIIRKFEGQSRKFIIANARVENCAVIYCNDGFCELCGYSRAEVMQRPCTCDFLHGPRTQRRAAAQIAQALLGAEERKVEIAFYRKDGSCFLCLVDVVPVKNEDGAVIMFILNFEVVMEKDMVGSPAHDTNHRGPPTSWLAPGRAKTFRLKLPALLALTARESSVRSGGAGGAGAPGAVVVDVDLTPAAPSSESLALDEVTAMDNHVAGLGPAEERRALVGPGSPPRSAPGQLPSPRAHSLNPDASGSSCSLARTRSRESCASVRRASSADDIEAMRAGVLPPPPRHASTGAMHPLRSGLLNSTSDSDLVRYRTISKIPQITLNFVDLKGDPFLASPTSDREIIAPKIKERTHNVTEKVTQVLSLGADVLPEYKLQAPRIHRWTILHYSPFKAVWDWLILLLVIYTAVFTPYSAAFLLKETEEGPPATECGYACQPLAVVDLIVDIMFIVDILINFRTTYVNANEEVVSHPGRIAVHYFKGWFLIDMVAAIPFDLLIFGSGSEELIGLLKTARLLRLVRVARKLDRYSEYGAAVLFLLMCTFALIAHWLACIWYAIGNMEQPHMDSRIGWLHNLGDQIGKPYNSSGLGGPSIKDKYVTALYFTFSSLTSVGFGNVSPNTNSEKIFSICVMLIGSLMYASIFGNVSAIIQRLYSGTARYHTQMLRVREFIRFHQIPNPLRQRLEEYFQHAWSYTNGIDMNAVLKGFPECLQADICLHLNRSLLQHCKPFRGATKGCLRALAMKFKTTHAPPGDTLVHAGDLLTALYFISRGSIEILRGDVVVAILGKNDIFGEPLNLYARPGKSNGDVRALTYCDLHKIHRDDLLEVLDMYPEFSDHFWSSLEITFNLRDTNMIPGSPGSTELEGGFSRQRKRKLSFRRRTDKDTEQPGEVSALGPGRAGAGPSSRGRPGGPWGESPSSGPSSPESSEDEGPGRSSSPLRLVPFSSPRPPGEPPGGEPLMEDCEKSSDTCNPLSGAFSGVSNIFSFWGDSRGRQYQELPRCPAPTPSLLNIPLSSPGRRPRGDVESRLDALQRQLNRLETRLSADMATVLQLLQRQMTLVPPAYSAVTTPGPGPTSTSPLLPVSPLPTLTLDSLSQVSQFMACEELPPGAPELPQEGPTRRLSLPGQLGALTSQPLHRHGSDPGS

The target in the first series is 80S Ribosome. Put plainly: Binding affinity to 80S ribosome in human HuH7 cells harboring pCMV-truncated human PCSK9 (1 to 152 residues)-proLuc assessed as inhibition of PCSK9 mRNA translation after overnight incubation by luciferase reporter gene assay. Type of series: cell-based. The following applies: huh-7. The gist of the method: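 Huh7 cells stably carry human PCSK9 prodomain (aa 1-152) fused to firefly luciferase (aa 2-550) in pcDNA3.1, kept under 900 µg/mL Geneticin. Plated 10,000/well in phenol red-free DMEM/10% FBS and left 4 h, then compound added (top final 20 µM, 0.5% DMSO). Incubated overnight at 37 °C, luminescence read with SteadyGlo.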
(In general: A reporter such as luciferase makes a cellular process visible.)
Usually IC50 stands for the midpoint of a concentration-inhibition curve. In the case of `O=C(c1ccc(-n2nnc3cccnc32)cc1)N(c1nccc2ccccc12)[C@@H]1CCCNC1`, the IC50 is 390 nM.

As for `Cn1cc(-c2ccc(C(=O)N(c3nccc4ccccc34)[C@@H]3CCCNC3)cc2)cn1`, the IC50 is 1060 nM.

For `O=C(c1ccc(-c2cnccn2)cc1)N(c1nccc2ccccc12)[C@@H]1CCCNC1`, the IC50 is 4300 nM.

For the compound `O=C(c1ccc(-n2nnc3cccnc32)nc1)N(c1ncccc1Cl)[C@@H]1CCCNC1`, the IC50 was 4100 nM.

`Cc1ccc2nnn(-c3ccc(C(=O)N(c4ncccc4Cl)[C@@H]4CCCNC4)cc3)c2n1`: the IC50 came to 450 nM.

In the case of `O=C(c1ccc(-c2cnn3cccnc23)cc1)N(c1nccc2ccccc12)[C@@H]1CCCNC1`, the 50% inhibitory concentration (IC50) came to 690 nM.

Test system in another series: not listed separately
Put plainly: Selectivity index, ratio of IC50 for cytotoxicity against rat bone marrow cells to IC50 for 80S ribosome in human HuH7 cells harboring pCMV-truncated human PCSK9 (1 to 152 residues)-proLuc. It counts as toxicity, cell-based. As to conditions: read-out: Ratio IC50.
Consider `Cc1ccc2nnn(-c3ccc(C(=O)N(c4ncccc4Cl)[C@@H]4CCCNC4)cc3)c2n1`, for which the selectivity ratio stood at 2.

In the next series the target is 80S Ribosome. Put plainly: Binding affinity to 80S ribosome in human HuH7 cells assessed as inhibition of PCSK9 mRNA translation after overnight incubation by ELISA. Type of series: cell-based. As to conditions: huh-7. The gist of the method:
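Huh7 cells kept in high-glucose DMEM, 10% BSA-free FBS, 2 mM L-glutamine, pen/strep at 37 °C, 5% CO2. Plated 7,500/well with compound or vehicle and incubated overnight (16-20 h). Secreted PCSK9 in the medium read by AlphaLISA: two antibodies to different mature-PCSK9 epitopes, biotinylated antibody 3 nM final, acceptor beads 10 µg/mL, 0.5 h rt; streptavidin donor beads 40 µg/mL, 1 h rt.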
Background: In an ELISA, binding on a coated surface is turned into a signal by an enzyme label.
For the compound `O=C(c1ccc(-n2nnc3cccnc32)cc1)N(c1nccc2ccccc12)[C@@H]1CCCNC1`, the 50% inhibitory concentration (IC50) was determined as 900 nM.

Regarding `Cn1cc(-c2ccc(C(=O)N(c3nccc4ccccc34)[C@@H]3CCCNC3)cc2)cn1`, the IC50 was 2380 nM.

On to `O=C(c1ccc(-c2cnccn2)cc1)N(c1nccc2ccccc12)[C@@H]1CCCNC1`, for which the IC50 came to 9320 nM.

In the case of `O=C(c1ccc(-n2nnc3cccnc32)nc1)N(c1ncccc1Cl)[C@@H]1CCCNC1`, the IC50 was determined as 9240 nM.

On to `Cc1ccc2nnn(-c3ccc(C(=O)N(c4ncccc4Cl)[C@@H]4CCCNC4)cc3)c2n1`, for which the IC50 was determined as 900 nM.

As for `CNc1cncc(-c2ccc(C(=O)N(c3ncccc3Cl)[C@@H]3CCCNC3)cc2)n1`, the IC50 was determined as 3080 nM.

Consider `O=C(c1ccc(-c2cnn3cccnc23)cc1)N(c1nccc2ccccc12)[C@@H]1CCCNC1`, for which the IC50 is 1290 nM.

A further series has as its target Voltage-gated inwardly rectifying potassium channel KCNH2 (Homo sapiens, UniProt Q12809). Put plainly: Inhibition of dofetilide binding to human ERG by fluorescence polarization assay.
Settings: not given
A general note: In fluorescence polarisation assays a small probe gives low polarisation when free and higher when bound to something large.
The term Ki denotes the dissociation constant of the complex between target and ligand, obtained from inhibition or displacement. The low end stands for higher affinity, the high end for lower affinity. `O=C(c1ccc(-n2nnc3cccnc32)cc1)N(c1nccc2ccccc12)[C@@H]1CCCNC1`: the Ki was 15.8 µM.

Compound `Cn1cc(-c2ccc(C(=O)N(c3nccc4ccccc34)[C@@H]3CCCNC3)cc2)cn1` registered a Ki of 16 µM.

`O=C(c1ccc(-c2cnccn2)cc1)N(c1nccc2ccccc12)[C@@H]1CCCNC1` yielded a Ki of more than 40 µM.

`O=C(c1ccc(-n2nnc3cccnc32)nc1)N(c1ncccc1Cl)[C@@H]1CCCNC1`: the Ki came out at 12.7 µM.

Compound `Cc1ccc2nnn(-c3ccc(C(=O)N(c4ncccc4Cl)[C@@H]4CCCNC4)cc3)c2n1` gave a Ki of 34 µM.

`CNc1cncc(-c2ccc(C(=O)N(c3ncccc3Cl)[C@@H]3CCCNC3)cc2)n1` came in with a Ki of 38.4 µM.

For `O=C(c1ccc(-c2cnn3cccnc23)cc1)N(c1nccc2ccccc12)[C@@H]1CCCNC1`, the Ki is 5.4 µM.

Test system in the next series: not listed separately
Put plainly: Intrinsic clearance in human liver microsomes. Type of series: ADME, microsome. As to conditions: read-out: CLH.
Consider `O=C(c1ccc(-n2nnc3cccnc32)cc1)N(c1nccc2ccccc12)[C@@H]1CCCNC1`, for which the microsomal CLint is 21.8 µL/min/mg.

With `Cn1cc(-c2ccc(C(=O)N(c3nccc4ccccc34)[C@@H]3CCCNC3)cc2)cn1`, the microsomal CLint stood at 13.3 µL/min/mg.

With `O=C(c1ccc(-c2cnccn2)cc1)N(c1nccc2ccccc12)[C@@H]1CCCNC1`, the microsomal CLint was found to be 11 µL/min/mg.

On to `O=C(c1ccc(-n2nnc3cccnc32)nc1)N(c1ncccc1Cl)[C@@H]1CCCNC1`, for which the microsomal CLint is less than 8 µL/min/mg.

With `Cc1ccc2nnn(-c3ccc(C(=O)N(c4ncccc4Cl)[C@@H]4CCCNC4)cc3)c2n1`, the microsomal CLint amounted to 9 µL/min/mg.

Regarding `CNc1cncc(-c2ccc(C(=O)N(c3ncccc3Cl)[C@@H]3CCCNC3)cc2)n1`, the microsomal CLint worked out at 8.7 µL/min/mg.

Turning to `O=C(c1ccc(-c2cnn3cccnc23)cc1)N(c1nccc2ccccc12)[C@@H]1CCCNC1`, the microsomal CLint was determined as 14.5 µL/min/mg.

The next series concerns Bone marrow cell. Put plainly: Cytotoxicity against rat bone marrow cells assessed as reduction in cell viability after 72 hrs by CellTiter-Glo assay.
Settings: not given
It counts as cell-based.
Turning to `Cn1cc(-c2ccc(C(=O)N(c3nccc4ccccc34)[C@@H]3CCCNC3)cc2)cn1`, the IC50 worked out at 2900 nM.

With `O=C(c1ccc(-c2cnccn2)cc1)N(c1nccc2ccccc12)[C@@H]1CCCNC1`, the IC50 was more than 20000 nM.

Consider `Cc1ccc2nnn(-c3ccc(C(=O)N(c4ncccc4Cl)[C@@H]4CCCNC4)cc3)c2n1`, for which the half-inhibitory concentration (IC50) was 1000 nM.

As to `CNc1cncc(-c2ccc(C(=O)N(c3ncccc3Cl)[C@@H]3CCCNC3)cc2)n1`, the IC50 came to 19600 nM.

For the compound `O=C(c1ccc(-c2cnn3cccnc23)cc1)N(c1nccc2ccccc12)[C@@H]1CCCNC1`, the IC50 was determined as 1400 nM.

Test system in a further series: not listed separately
Kind of series: Intrinsic clearance in rat liver microsomes. Type of series: ADME, microsome. As to conditions: read-out: CLH.
On to `O=C(c1ccc(-c2cnccn2)cc1)N(c1nccc2ccccc12)[C@@H]1CCCNC1`, for which the microsomal CLint was determined as 123 µL/min/mg.

`O=C(c1ccc(-n2nnc3cccnc32)nc1)N(c1ncccc1Cl)[C@@H]1CCCNC1`: the microsomal CLint worked out at 14.7 µL/min/mg.

On to `Cc1ccc2nnn(-c3ccc(C(=O)N(c4ncccc4Cl)[C@@H]4CCCNC4)cc3)c2n1`, for which the microsomal CLint amounted to 38.5 µL/min/mg.

`O=C(c1ccc(-c2cnn3cccnc23)cc1)N(c1nccc2ccccc12)[C@@H]1CCCNC1`: the microsomal CLint was found to be 31.2 µL/min/mg.

Test system in the next series: not listed separately
Put plainly: Lipophilicity, log D of the compound by shake flask method. As to conditions: octanol/water. Type of series: physicochemical. The gist of the method:
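LogD measured by the shake-flask method.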
By logD is commonly meant the decadic logarithm of the distribution of all forms, ionised or not, between an organic phase and buffer at a given pH. Low readings indicate a more hydrophilic compound, high ones a more lipophilic compound. As to `O=C(c1ccc(-n2nnc3cccnc32)cc1)N(c1nccc2ccccc12)[C@@H]1CCCNC1`, the logD stood at 1.4.

Take `Cn1cc(-c2ccc(C(=O)N(c3nccc4ccccc34)[C@@H]3CCCNC3)cc2)cn1`: the logD amounted to 0.9.

`O=C(c1ccc(-c2cnccn2)cc1)N(c1nccc2ccccc12)[C@@H]1CCCNC1` displayed a logD of 0.7.

`O=C(c1ccc(-n2nnc3cccnc32)nc1)N(c1ncccc1Cl)[C@@H]1CCCNC1` gave a logD of 0.1.

In turn, `Cc1ccc2nnn(-c3ccc(C(=O)N(c4ncccc4Cl)[C@@H]4CCCNC4)cc3)c2n1` yielded a logD of 1.2.

`CNc1cncc(-c2ccc(C(=O)N(c3ncccc3Cl)[C@@H]3CCCNC3)cc2)n1` registered a logD of 1.07.

`O=C(c1ccc(-c2cnn3cccnc23)cc1)N(c1nccc2ccccc12)[C@@H]1CCCNC1` displayed a logD of 1.1.

The values are drawn from ChEMBL document CHEMBL4118248, “Small Molecule Proprotein Convertase Subtilisin/Kexin Type 9 (PCSK9) Inhibitors: Hit to Lead Optimization of Systemic Agents” (J Med Chem, 2018).
